Bioassay records as filed in PubChem BioAssay.
Only some compounds are listed: those with a hit (about 3.5% of all), similar ones and a draw of the others.
RGS4 pot = RGS4 potentiation or activation. HEK293 M3R/inducible RGS4, carbachol calcium flux Fluo4; active compounds read low. B-score at 10 µM. 310,000 compounds, 0.92% hits;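 active = B-score of the integrated calcium signal more than 4 SD below the library mean, with starting fluorescence not abnormally high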;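 note: negative B-score means reduced calcium response which marks RGS4 activation or potentiation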
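test system = HEK293 cells with stable M3R and inducible RGS4 | schedule = recording 10 s baseline at 1 Hz, 100 s post-agonist | technique = Fluo4-AM (2 µM) calcium-flux fluorescence, kinetic read | measure = Agonist-evoked peak-minus-minimum fluorescence over baseline, integrated ratio, B score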
MrgX1 allo act = human MrgX1 positive allosteric modulation, primary screen. Q96LB2. MrgX1-HEK293, Fluo-4 calcium flux, FDSS; active compounds read high. B-score at 10 µM. 310,000 compounds, 0.63% hits. AID 588675;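 active = plate-corrected calcium response at least 3 library SD above typical, normal starting fluorescence, not activating the receptor alone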;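 note: compound read alongside a low EC10 to EC30 dose of BAM8-22 agonist; peak minus trough fluorescence over baseline measured at the second addition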
Target sequence (Q96LB2 whole entry, looked up): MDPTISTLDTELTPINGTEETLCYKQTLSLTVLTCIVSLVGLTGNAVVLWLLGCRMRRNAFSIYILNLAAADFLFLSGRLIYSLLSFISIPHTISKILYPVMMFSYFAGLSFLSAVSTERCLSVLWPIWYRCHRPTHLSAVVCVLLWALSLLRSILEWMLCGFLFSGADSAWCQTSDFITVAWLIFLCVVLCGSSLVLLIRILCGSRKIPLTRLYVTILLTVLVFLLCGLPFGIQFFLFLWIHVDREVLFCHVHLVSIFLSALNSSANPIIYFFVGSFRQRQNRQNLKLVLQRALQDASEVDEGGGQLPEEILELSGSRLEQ
MrgX1 antagonist = antagonists of human MrgX1 receptor; Q96LB2; MRGX1-HEK293 calcium flux, Fluo-4, BAM8-22 antagonism; active compounds read low; B-score at 10 µM; 310,000 compounds, 1.3% hits; AID 588676;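 active = calcium-response B-score plate-corrected more than 3 library SD below zero, starting fluorescence within 5 deviations, no agonist response on first addition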;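 note: peak minus trough fluorescence over baseline after final BAM8-22 challenge near maximal dose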
MrgX1 ag = agonists of human MrgX1 receptor; 310,000 compounds, 0.44% hits; Q96LB2; B-score at 10 µM; MrgX1-HEK293 cells, Fluo-4 calcium fluorescence, agonist mode; active compounds read high;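 active = calcium response B-score plate-corrected fluorescence ratio at least 3 library SD, with starting fluorescence B-score inside 5 SD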
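times = overnight plating, then 30 min 37 °C plus 30 min room-temperature dye loading | assay system = stable human MrgX1 HEK293 cell line | input = fifteen thousand cells per well | signal = kinetic calcium dye fluorescence, Fluo-4 NW | dosing = compound delivered in addition one of three | read-out = B-scored fluorescence response ratio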
RGS4 block = inhibitors of human RGS4; B-score at 10 µM; HEK293 M3R/RGS4 inducible, Fluo-4 calcium flux; active compounds read high; triggered by carbachol at its EC20; P49798; 310,000 compounds, 0.45% hits; AID 463165;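 active = B-score, a plate-corrected calcium signal, over three deviations above library mean, with baseline fluorescence within five deviations of library mean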;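 note: RGS4 expression induced by doxycycline in cells with stable M3 receptor; B-score is computed from the integrated fluorescence ratio over baseline after carbachol; higher B-score means a larger calcium signal and so more RGS4 inhibition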
Target sequence (P49798 whole entry, looked up): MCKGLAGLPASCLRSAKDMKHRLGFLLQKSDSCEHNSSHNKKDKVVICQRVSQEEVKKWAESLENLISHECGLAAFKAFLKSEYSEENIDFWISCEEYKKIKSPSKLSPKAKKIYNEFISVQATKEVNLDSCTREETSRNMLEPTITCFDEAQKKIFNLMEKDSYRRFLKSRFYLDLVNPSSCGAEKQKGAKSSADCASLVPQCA
MrgX1 allo conf = reconfirmed allosteric activator of human MrgX1 receptor; MrgX1-HEK293, Fluo-4 calcium fluorescence, FDSS; AID 602413; activation (ratio percentage), % at 10 µM; 1,200 compounds, 13% hits; shares compounds with MrgX1 allo act;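 active = ratio at least 3 SD above the weak peptide control, stable starting fluorescence, no direct agonism earlier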;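 note: compound followed by low BAM8-22 agonist challenge near EC20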
HEK293 Ca flux = activity in parental HEK293 cells lacking MrgX1. shares compounds with MrgX1 antagonist. Fluo-4 calcium fluorescence, FDSS. fluorescence ratio F(max-min)/F0 at 10 µM. 4,000 compounds, 2% hits. AID 624111;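 active = duplicate-averaged calcium fluorescence ratio at least three times the standard deviation of buffer wells, a nonspecific response in parental cells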
HEK293 Ca counter = counter-screen for MrgX1 allosteric activators: effect in parental HEK293 cells; 4,000 compounds, 0.4% hits; fluorescence ratio F(max-min)/F0 at 10 µM; parental HEK293 calcium flux, Fluo-4 fluorescence ratio; active compounds read high; shares compounds with MrgX1 antagonist; AID 624114;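 active = calcium fluorescence ratio, averaged over duplicates, at least 3 SD of the buffer-well ratio, meaning a nonspecific response in receptor-free cells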;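 note: untransfected parental HEK293 lacking MrgX1 used as counterscreen for MrgX1 allosteric activators; fluorescence change taken during the second addition on a kinetic imager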
HEK293 Ca cntr2 = counter-screen for MrgX1 activators: effect in parental HEK293 cells; shares compounds with MrgX1 antagonist; Fluo-4 calcium fluorescence (FDSS); active compounds read high; fluorescence ratio F(max-min)/F0 at 10 µM; 4,000 compounds, 8.7% hits;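 active = calcium fluorescence ratio at least three times the spread of buffer wells, meaning a non-specific response in parental cells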
* = called active by the depositor; i = inactive; / = not tested or not shown.

SMILES	RGS4 pot	MrgX1 allo act	MrgX1 antagonist	MrgX1 ag	RGS4 block	MrgX1 allo conf	HEK293 Ca flux	HEK293 Ca counter	HEK293 Ca cntr2
CCOc1ccc(-c2[nH]ncc2-c2ccccc2)c(O)c1	i	13*	i	i	i	17%*	i	i	i
Cc1cccc(-n2cnc3cc(C(=O)N4CCc5ccccc54)ccc32)c1	i	7.5*	i	i	i	i	i	i	i
COc1ccc(SCCC(=O)NCc2ccncc2)cc1	i	i	i	i	i	/	/	/	/
Cc1cccc(-n2cnc3c(sc4nc(N5CCOCC5)c5c(c43)CCCC5)c2=O)c1	i	i	i	i	i	/	/	/	/
CCN(CC(=O)Nc1ccc(NC(C)=O)cc1)c1ccc(C(F)(F)F)cn1	i	9.6*	i	i	i	i	i	i	i
Nc1nc2n(n1)C(c1cccc(Cl)c1)CC(c1ccc(F)cc1)N2 (stereo not drawn)	i	9.7*	i	i	i	i	i	i	i
O=C(c1ccc(Cl)c(NC2=NC3CS(=O)(=O)CC3S2)c1)N1CCN(c2ccc(F)cc2)CC1 (stereo not drawn)	i	i	i	i	i	/	/	/	/
COc1ccc(-c2csc(NC(=O)CCCc3nc4ccccc4c(=O)[nH]3)n2)cc1OC	-7.4*	11*	i	i	i	i	i	i	i
Cc1ccc(CN2C(=O)N/C(=C\c3ccc(N4CCOCC4)cc3)C2=O)cc1	i	i	i	i	i	/	/	/	/
O=C(Nc1cccc(-c2csc(Nc3cccc(C(F)(F)F)c3)n2)c1)c1ccccc1	i	i	i	i	i	/	/	/	/
CC(=O)Nc1ccc(NC(=O)CSc2nnc(-c3ccco3)n2Cc2ccco2)cc1	i	7*	i	i	i	i	i	i	i
CC1CC(C)CN(C2CCCCC2NS(=O)(=O)c2ccc(Cl)cc2)C1 (stereo not drawn)	i	8.2*	i	i	i	i	i	i	i
CC(C(=O)Nc1ccccc1C(=O)O)n1c(C(F)(F)F)nc2ccccc21 (stereo not drawn)	i	i	i	i	i	/	/	/	/
C=CCNC(=O)CN1C(=O)c2cccc3cccc1c23	i	i	i	i	i	/	/	/	/
Cc1ccccc1C1C(C#N)=C2N=C(N)c3ccccc3N2C2=C1C(=O)CCC2 (stereo not drawn)	i	i	i	i	i	/	/	/	/
CSc1cccc(NS(=O)(=O)c2cn(C)cn2)c1	i	12*	i	i	i	i	i	i	i
O=C(CSc1nnc(-c2ccc(OC(F)F)cc2)o1)NCc1cccs1	i	7.5*	i	i	i	i	i	i	i
Nc1nc(Br)c2c(F)cccc2c1-c1ccc(Cl)cc1	i	8.3*	i	i	i	i	i	i	i
Cc1ccc(C(=O)c2cn[nH]c2-c2cc(Cl)ccc2O)cc1	i	11*	i	i	i	i	i	i	i
CC(NC(=O)CN(C)CC(=O)Nc1ccc(Cl)c(C(F)(F)F)c1)c1ccccc1 (stereo not drawn)	i	i	i	i	i	/	/	/	/
Cn1nc(C(C)(C)C)cc1C(=O)NN1CCOCC1	i	i	i	i	i	/	/	/	/
CCOc1cc(/C=C2\C(=N)N3N=C(S(=O)(=O)CC)SC3=NC2=O)ccc1OC(=O)c1ccco1	i	i	i	i	i	/	/	/	/
COc1ccc(-c2nnc(NC(=O)c3ccc(S(=O)(=O)N4COCC4(C)C)cc3)o2)cc1	i	7*	i	i	i	i	i	i	i
CCC(C)(C)n1nnnc1C(c1ccc(Cl)cc1)N1CCN(C)CC1 (stereo not drawn)	i	11*	i	i	i	i	i	i	i
Cc1cc(NC(=O)C(C)SCC(=O)OCc2ccc([N+](=O)[O-])cc2)no1 (stereo not drawn)	i	i	i	i	i	/	/	/	/
SMILES	RGS4 pot	MrgX1 allo act	MrgX1 antagonist	MrgX1 ag	RGS4 block	MrgX1 allo conf	HEK293 Ca flux	HEK293 Ca counter	HEK293 Ca cntr2
COc1ccc(C2(C)NC(=O)N(CC(=O)Nc3cccnc3Cl)C2=O)cc1 (stereo not drawn)	i	i	i	i	i	/	/	/	/
COc1cccc(/C=C2\SC(=S)N(CCCC(=O)N(CCO)c3ccccc3)C2=O)c1	i	i	i	i	i	/	/	/	/
Cc1cccc(-c2cc(C(=O)N/N=C/c3cccnc3)c3ccccc3n2)c1	i	i	i	i	i	/	/	/	/
CC(=O)c1ccc(NC(=O)Cn2c3ccccc3c3nc(=O)cc(C)n32)cc1	i	i	i	i	i	/	/	/	/
CC(=O)NCC(=O)NC1CCCc2c1cnn2-c1ccc(C(C)(C)C)cc1 (stereo not drawn)	i	9*	i	i	i	i	i	i	i
CC1CCN(C(=O)c2ccc(-c3ccccc3Cl)o2)CC1	i	7.6*	i	i	i	i	i	i	i
CCCCCOC(=O)Cn1c(=O)oc2ccccc21	i	i	i	i	i	/	/	/	/
Cn1cc(/C=N/n2cnc3sc4c(c3c2=O)CCCC4)c2ccccc21	i	i	i	i	i	/	/	/	/
COc1cccc(N2CCN(C(=O)Cn3c(=O)oc4ccccc43)CC2)c1	i	i	i	i	i	/	/	/	/
Cc1ccc(CN2CCSc3ccc(C(=O)NC4CCCC4)cc32)cc1	i	9.4*	i	i	i	i	i	i	i
Cn1c(=O)c2c(nc(NN=C3CCCC3)n2C)n(C)c1=O	i	i	i	i	i	/	/	/	/
O=C(CCl)N(CCc1ccccc1)CCc1ccccc1	i	7.7*	i	i	i	i	i	i	i
Nc1ncnc2nc(N3CCN(C(=O)c4ccccc4)CC3)[nH]c12	i	17*	i	i	i	i	i	i	i
Cc1cc(C)c2sc(NC(=O)c3ccc([N+](=O)[O-])o3)nc2c1	i	20*	i	i	i	i	i	i	i
